Published values from different studies.
Protocols differ between the studies behind these lines.
RET V804L: Proto-oncogene tyrosine-protein kinase receptor Ret (RET, Homo sapiens, UniProt P07949, V804L)
RET V804M: Proto-oncogene tyrosine-protein kinase receptor Ret (RET, Homo sapiens, UniProt P07949, V804M)
RET: Proto-oncogene tyrosine-protein kinase receptor Ret (RET, Homo sapiens, UniProt P07949)

SMILES | target | observed | mode | method | tested at | measurement | value
N#CC1(c2ccccn2)CCN(Cc2cc(C(=O)O)c(=O)n3ccccc23)CC1 | RET V804L | cell-free assay | – | competition with immobilised ligand | 1 µM | remaining binding | 100%
Nc1ncc(-c2nc(N3CCOCC3)nc(N3CCOCC3)n2)c(C(F)F)n1 | RET V804M | binding | – | competition with immobilised ligand | 10 µM | remaining binding | 73%
Cn1cc(-c2cc(F)cc(N3CCn4c(cc5c4CCCC5)C3=O)c2CO)cc(Nc2ccc(N3CCN(C4COC4)CC3)cn2)c1=O | RET | enzyme activity | inhibitor | – | 0.1 µM | inhibition | 11%
Cc1nn(C)cc1-c1nc2c(N3CCN(Cc4ccc(Cl)cc4)CC3)c(Cl)cnc2[nH]1 | RET V804L | binding | – | competition with immobilised ligand | 1 µM | remaining binding | 2.1%
O=C(Cn1cc(C=C2C(=O)NC(=O)NC2=O)c2ccccc21)Nc1ccccc1 | RET | enzyme activity | inhibitor | radiometric | 0.1 µM | remaining activity | 131%
Cn1cncc1[C@](O)(COc1ccc(C#N)cc1-c1ccc(OC(F)(F)F)cc1)c1ccc(C#N)cc1 | Proto-oncogene tyrosine-protein kinase receptor Ret (RET, Homo sapiens, UniProt P07949, M918T) | cell-free assay | – | competition with immobilised ligand | 1 µM | remaining binding | 95%
C#Cc1n[nH]c2c(-c3cn(C(C)c4ccccn4)c(=O)[nH]c3=O)cc(F)cc12 (stereo not shown) | RET | enzyme activity | inhibitor | – | 1 µM | inhibition | 8.7%
O=C1NC(=O)N(c2ccccc2)C(=O)C1=CNc1ccc2[nH]c(=O)[nH]c2c1 | RET | enzyme activity | inhibitor | radiometric | 0.1 µM | remaining activity | 107%
O=c1[nH]c2ccccc2n1C1CCN(Cc2ccc(-c3[nH]c4cc5ncnc5cc4nc3-c3ccccc3)cc2)CC1 | RET | cell-free assay | – | – | 0.5 µM | remaining signal | 96.7%
C#Cc1n[nH]c2c(-c3cn([C@@H](C)c4ccccc4)c(=O)[nH]c3=O)cc(F)cc12 | RET V804M | enzyme activity | inhibitor | – | 0.1 µM | inhibition | 2.3%
